# Laboratory results taken from ChEMBL document CHEMBL1926616, “Design, synthesis and biological evaluation of novel glycosylated diphyllin derivatives as topoisomerase II inhibitors” (Eur J Med Chem, 2012).
# The source made the active and inactive calls. No cut-off for these calls is given here.
# Legend:
# HCT-116 [1] = experiment: Cytotoxicity against human HCT116 cells after 72 hrs by sulforhodamine B and MTT assay; type: functional, cell-based; settings: HCT-116, 72 h
# Procedure, shortened: (§1)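 Log-phase cells were plated overnight and exposed for 72 h to a 5-concentration gradient, in triplicate wells. SRB arm: 10% cold TCA fixation for 1 h at 4 °C, 4 mg/ml SRB in 1% acetic acid for 15 min, dye dissolved in 10 mM Tris-HCl, read at 520 nm. MTT arm: 5 mg/mL MTT for 4 h at 37 °C, SDS-isobutanol-HCl solubilisation for 12–20 h, read at 570 nm. IC50 by Logit method from at least 3 independent tests.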
# MCF7 = experiment: Cytotoxicity against human MCF7 cells after 72 hrs by sulforhodamine B and MTT assay; type: functional, cell-based; settings: MCF7, 72 h; procedure, shortened: as §1
# [2] = target: DNA topoisomerase 2-alpha (Homo sapiens) (UniProt P11388); experiment: Inhibition of human topoisomerase 2-mediated decatenation of kinetoplast DNA at 100 uM after 15 mins by agarose gel electrophoresis
# DNA topoisomerase 2-alpha (Homo sapiens), sequence (P11388 whole entry): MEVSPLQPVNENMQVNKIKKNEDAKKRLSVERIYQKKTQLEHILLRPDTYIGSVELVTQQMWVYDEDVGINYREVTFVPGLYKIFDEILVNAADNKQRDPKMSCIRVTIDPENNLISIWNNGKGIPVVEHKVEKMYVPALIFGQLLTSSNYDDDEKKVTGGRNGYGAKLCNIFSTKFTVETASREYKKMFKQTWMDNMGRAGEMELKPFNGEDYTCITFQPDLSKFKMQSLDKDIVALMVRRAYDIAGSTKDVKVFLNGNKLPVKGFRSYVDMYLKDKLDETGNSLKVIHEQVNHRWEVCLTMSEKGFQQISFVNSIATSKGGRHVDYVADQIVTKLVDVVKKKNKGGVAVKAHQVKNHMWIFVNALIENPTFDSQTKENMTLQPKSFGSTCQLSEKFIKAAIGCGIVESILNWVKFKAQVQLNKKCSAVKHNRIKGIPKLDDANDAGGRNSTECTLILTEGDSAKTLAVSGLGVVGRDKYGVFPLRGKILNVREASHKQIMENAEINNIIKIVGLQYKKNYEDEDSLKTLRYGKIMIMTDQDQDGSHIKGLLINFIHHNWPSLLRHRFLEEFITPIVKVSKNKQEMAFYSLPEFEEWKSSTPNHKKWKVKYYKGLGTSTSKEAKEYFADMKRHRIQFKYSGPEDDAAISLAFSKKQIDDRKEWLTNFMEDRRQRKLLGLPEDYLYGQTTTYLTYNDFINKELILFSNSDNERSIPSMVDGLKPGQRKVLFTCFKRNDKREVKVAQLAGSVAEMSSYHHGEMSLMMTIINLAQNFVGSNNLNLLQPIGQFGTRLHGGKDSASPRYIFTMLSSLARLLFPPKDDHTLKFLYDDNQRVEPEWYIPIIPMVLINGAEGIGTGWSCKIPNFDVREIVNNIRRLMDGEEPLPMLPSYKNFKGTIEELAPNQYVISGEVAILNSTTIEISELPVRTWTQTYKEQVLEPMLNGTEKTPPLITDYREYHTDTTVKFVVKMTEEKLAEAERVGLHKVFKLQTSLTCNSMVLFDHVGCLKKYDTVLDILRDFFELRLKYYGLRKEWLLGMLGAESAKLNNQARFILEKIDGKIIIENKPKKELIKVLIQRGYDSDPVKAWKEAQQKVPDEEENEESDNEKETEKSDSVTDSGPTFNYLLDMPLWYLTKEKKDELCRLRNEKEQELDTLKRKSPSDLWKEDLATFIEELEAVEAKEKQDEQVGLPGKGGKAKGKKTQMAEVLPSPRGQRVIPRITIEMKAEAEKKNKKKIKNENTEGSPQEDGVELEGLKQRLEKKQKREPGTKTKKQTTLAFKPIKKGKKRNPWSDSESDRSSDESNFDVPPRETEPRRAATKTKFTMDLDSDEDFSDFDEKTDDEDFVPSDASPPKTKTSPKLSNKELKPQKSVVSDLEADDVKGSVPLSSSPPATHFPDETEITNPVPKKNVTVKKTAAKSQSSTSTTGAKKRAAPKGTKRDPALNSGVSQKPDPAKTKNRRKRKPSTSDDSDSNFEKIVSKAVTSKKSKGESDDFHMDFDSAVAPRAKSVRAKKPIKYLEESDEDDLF
# Procedure, shortened: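 ATP-dependent kDNA decatenation by 1 unit Topo II in 50 mM Tris-HCl pH 7.7, 50 mM KCl, 5 mM MgCl2, 1 mM ATP, 0.5 mM DTT, 0.5 mM EDTA and BSA, run for 15 min at 37 °C. Stopped with 10% SDS, then run on 1% agarose in TAE at 4 V/cm for 1 h and stained with ethidium bromide.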
# KB [3] = experiment: Cytotoxicity against human KB cells after 72 hrs by sulforhodamine B and MTT assay; type: functional, cell-based; procedure, shortened: as §1
# HL-60 [4] = experiment: Induction of apoptosis in human HL60 cells assessed as DNA fragmentation at 10 uM after 36 hrs by gel electrophoresis; type: functional, cell-based
# Procedure, shortened: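 HL-60 cells were seeded and exposed to compound for 36 h. Harvested cells were lysed with an equal volume of 1.2% SDS, and the fragmented DNA was extracted and resolved by gel electrophoresis.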
# HCT-116 [5] = experiment: Cell cycle arrest in human HCT116 cells assessed as accumulation at G2/M phase at 1 to 10 uM after 24 hrs using propidium iodide stain by FACS-flow cytometry; type: functional, cell-based
# KB [6] = experiment: Cytotoxicity against vincristine-selected multi drug-resistant human KB cells after 72 hrs by sulforhodamine B and MTT assay; type: functional, cell-based
# Procedure, shortened: (§2)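 Log-phase cells were seeded, preincubated (overnight for SRB, 24 h for MTT), then given a five-concentration gradient in triplicate wells for 72 h. For MTT, reagent was added for 4 h at 37 °C, solubilized in SDS-isobutanol-HCl for 12-20 h, and read at 570 nm. IC50 was derived by the Logit method from at least 3 independent tests.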
# HL-60 [7] = experiment: Cell cycle arrest in human HL60 cells assessed as accumulation at G0/G1 phase at 10 uM after 24 hrs using propidium iodide stain by FACS-flow cytometry (reference value: 39%); type: functional
# HL-60 [8] = experiment: Cell cycle arrest in human HL60 cells assessed as accumulation at S phase at 1 uM after 24 hrs using propidium iodide stain by FACS-flow cytometry (reference value: 38.4%); type: functional
# HL-60 [9] = experiment: Cell cycle arrest in human HL60 cells assessed as accumulation at G0/G1 phase at 1 uM after 24 hrs using propidium iodide stain by FACS-flow cytometry (reference value: 39%); type: functional
# HCT-116 [10] = experiment: Cell cycle arrest in human HCT116 cells assessed as accumulation at G0/G1 phase after 24 hrs using propidium iodide stain by FACS-flow cytometry; type: functional, cell-based
# HCT-116 [11] = experiment: Cell cycle arrest in human HCT116 cells assessed as accumulation at G0/G1 phase at 1 to 10 uM using propidium iodide stain by FACS-flow cytometry; type: functional, cell-based; settings: TDE = time-dependent effect
# HL-60 [12] = experiment: Cell cycle arrest in human HL60 cells assessed as accumulation at G0/G1 phase at 1 to 10 uM using propidium iodide stain by FACS-flow cytometry; type: functional, cell-based; settings: TDE = time-dependent effect
# HL-60 [13] = experiment: Cell cycle arrest in human HL60 cells assessed as accumulation at G2/M phase at 1 uM after 24 hrs using propidium iodide stain by FACS-flow cytometry (reference value: 22.6%); type: functional
# HL-60 [14] = experiment: Cell cycle arrest in human HL60 cells assessed as accumulation at G2/M phase after 24 hrs using propidium iodide stain by FACS-flow cytometry; type: functional, cell-based
# HL-60 [15] = experiment: Cell cycle arrest in human HL60 cells assessed as accumulation at G2/M phase at 10 uM after 24 hrs using propidium iodide stain by FACS-flow cytometry (reference value: 22.6%); type: functional
# KB [16] = experiment: Resistance index, ratio of IC50 for vincristine-selected multi drug-resistant human KB cells to IC50 for human KB cells; type: functional
# Procedure, shortened: (§3)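 Resistance factor is the IC50 in the resistant line divided by the IC50 in the parental line. Both IC50s come from 72 h SRB/MTT growth-inhibition assays, derived by the Logit method from at least 3 independent tests.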
# K562 [17] = experiment: Cytotoxicity against adriamycin-selected multi drug-resistant human K562 cells after 72 hrs by sulforhodamine B and MTT assay; type: functional, cell-based; settings: K562, 72 h; procedure, shortened: as §2
# HL-60 [18] = experiment: Cell cycle arrest in human HL60 cells assessed as accumulation at S phase at 10 uM after 24 hrs using propidium iodide stain by FACS-flow cytometry (reference value: 38.4%); type: functional
# HL-60 [19] = experiment: Cell cycle arrest in human HL60 cells assessed as accumulation at G2/M phase at 1 to 10 uM using propidium iodide stain by FACS-flow cytometry; type: functional, cell-based; settings: TDE = time-dependent effect
# K562 [20] = experiment: Resistance index, ratio of IC50 for adriamycin-selected multi drug-resistant human K562 cells to IC50 for human K562 cells; type: functional; procedure, shortened: as §3
# HCT-116 [21] = experiment: Cell cycle arrest in human HCT116 cells assessed as accumulation at G0/G1 phase at 1 to 10 uM after 24 hrs using propidium iodide stain by FACS-flow cytometry; type: functional, cell-based
# K562 [22] = experiment: Cytotoxicity against human K562 cells after 72 hrs by sulforhodamine B and MTT assay; type: functional, cell-based; settings: K562, 72 h; procedure, shortened: as §2
# HL-60 [23] = experiment: Cell cycle arrest in human HL60 cells assessed as accumulation at G0/G1 phase after 24 hrs using propidium iodide stain by FACS-flow cytometry; type: functional, cell-based
# HCT-116 [24] = experiment: Cell cycle arrest in human HCT116 cells assessed as accumulation at G2/M phase at 1 to 10 uM using propidium iodide stain by FACS-flow cytometry; type: functional, cell-based; settings: TDE = time-dependent effect
# HCT-116 [25] = experiment: Cell cycle arrest in human HCT116 cells assessed as accumulation at G2/M phase after 24 hrs using propidium iodide stain by FACS-flow cytometry; type: functional, cell-based
smiles,measurement,setting,value
COc1cc2c(O[C@@H]3O[C@H](CO)[C@H](O)[C@H](O)[C@H]3O)c3c(c(-c4ccc5c(c4)OCO5)c2cc1OC)C(=O)OC3,IC50,HCT-116 [1],> 10000 nM
same,IC50,MCF7,4110 nM
same,inhibition,[2],inactive
same,IC50,KB [3],4890 nM
COc1cc2c(O[C@@H]3O[C@H](C)[C@@H](OC(C)=O)[C@H](OC(C)=O)[C@H]3OC(C)=O)c3c(c(-c4ccc5c(c4)OCO5)c2cc1OC)C(=O)OC3,Activity,HL-60 [4],Active
same,Activity,HCT-116 [5],Active
same,IC50,HCT-116 [1],270 nM
same,IC50,KB [6],1320 nM
same,Activity,HL-60 [7],55%
same,Activity,HL-60 [8],36.3%
same,Activity,HL-60 [9],46.4%
same,Activity,HCT-116 [10],Dose-dependent effect
same,Activity,HCT-116 [11],tde
same,Activity,HL-60 [12],tde
same,Activity,HL-60 [13],17.4%
same,Activity,HL-60 [14],Dose-dependent effect
same,Activity,HL-60 [15],25.7%
same,Ratio IC50,KB [16],3
same,IC50,K562 [17],7660 nM
same,Activity,HL-60 [18],19.3%
same,IC50,MCF7,380 nM
same,Activity,HL-60 [19],tde
same,Ratio IC50,K562 [20],9.5
same,Activity,HCT-116 [21],Active
same,IC50,K562 [22],808 nM
same,Activity,HL-60 [23],Dose-dependent effect
same,inhibition,[2],Active
same,Activity,HCT-116 [24],tde
same,Activity,HCT-116 [25],Dose-dependent effect
same,IC50,KB [3],440 nM
COc1cc2c(O[C@@H]3O[C@@H]4COC(C)(C)O[C@H]4[C@H](O)[C@H]3O)c3c(c(-c4ccc5c(c4)OCO5)c2cc1OC)C(=O)OC3,IC50,HCT-116 [1],43 nM
same,IC50,MCF7,53 nM
same,inhibition,[2],Active
same,IC50,KB [3],10 nM
COc1cc2c(O[C@@H]3O[C@H](C)[C@H](O)[C@H](O)[C@H]3O)c3c(c(-c4ccc5c(c4)OCO5)c2cc1OC)C(=O)OC3,Activity,HL-60 [4],Active
same,Activity,HCT-116 [5],inactive
same,IC50,HCT-116 [1],6430 nM
same,Activity,HL-60 [7],40.5%
same,Activity,HL-60 [8],30%
same,Activity,HL-60 [9],38.6%
same,Activity,HL-60 [13],31.5%
same,Activity,HL-60 [15],24.9%
same,Activity,HL-60 [18],34.6%
same,IC50,MCF7,1810 nM
same,Activity,HCT-116 [21],inactive
same,inhibition,[2],inactive
same,IC50,KB [3],3050 nM
COc1cc2c(O[C@H]3O[C@@H](C)[C@@H](O)[C@@H](O)[C@@H]3O)c3c(c(-c4ccc5c(c4)OCO5)c2cc1OC)C(=O)OC3 [PATENTIFLORIN B],Activity,HL-60 [4],Active
same,IC50,HCT-116 [1],> 10000 nM
same,IC50,MCF7,1420 nM
same,inhibition,[2],inactive
same,IC50,KB [3],> 10000 nM
COc1cc2c(O[C@@H]3OC[C@H](O)[C@H](O)[C@H]3O)c3c(c(-c4ccc5c(c4)OCO5)c2cc1OC)C(=O)OC3 [ACUTISSIMALIGNAN A],IC50,HCT-116 [1],> 10000 nM
same,IC50,MCF7,> 10000 nM
same,inhibition,[2],inactive
same,IC50,KB [3],6880 nM
COc1cc2c(O[C@@H]3O[C@H](COCc4ccccc4)[C@@H](O)[C@H](O)[C@H]3O)c3c(c(-c4ccc5c(c4)OCO5)c2cc1OC)C(=O)OC3,IC50,HCT-116 [1],36 nM
same,IC50,MCF7,28 nM
same,inhibition,[2],Active
same,IC50,KB [3],15 nM
COC[C@H]1O[C@@H](Oc2c3c(c(-c4ccc5c(c4)OCO5)c4cc(OC)c(OC)cc24)C(=O)OC3)[C@H](O)[C@@H](O)[C@@H]1O,IC50,HCT-116 [1],> 10000 nM
same,IC50,MCF7,> 10000 nM
same,inhibition,[2],inactive
same,IC50,KB [3],4500 nM
